Activity calls are given as the source filed them. The calls are words filed in the database; no cut-off is given here.
What was measured:
[1] = biological target: T1, Gastrin/cholecystokinin type B receptor (Homo sapiens, UniProt P32239); assay: Displacement of CCK-8 from human Cholecystokinin type B receptor expressing CHO cell membranes; settings: for Log IC50: cho
T1 sequence (P32239 whole entry): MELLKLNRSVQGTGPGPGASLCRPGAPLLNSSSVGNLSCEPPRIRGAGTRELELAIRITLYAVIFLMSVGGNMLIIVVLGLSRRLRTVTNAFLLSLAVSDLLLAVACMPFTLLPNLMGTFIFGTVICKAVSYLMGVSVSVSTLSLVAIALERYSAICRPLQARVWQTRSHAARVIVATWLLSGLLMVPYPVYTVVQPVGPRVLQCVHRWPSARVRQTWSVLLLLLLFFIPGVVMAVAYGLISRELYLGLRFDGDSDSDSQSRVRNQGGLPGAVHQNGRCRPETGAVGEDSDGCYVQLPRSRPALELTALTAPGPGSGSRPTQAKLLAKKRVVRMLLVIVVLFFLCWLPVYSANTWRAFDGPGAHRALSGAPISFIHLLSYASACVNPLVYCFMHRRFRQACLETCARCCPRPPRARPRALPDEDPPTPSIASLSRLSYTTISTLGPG

[2] = biological target: T2, Cholecystokinin receptor type A (Homo sapiens, UniProt P32238); assay: Displacement of CCK-8 from CHO cell membranes expressing human Cholecystokinin type A receptor; settings: for Log IC50: cho
T2 sequence (P32238 whole entry): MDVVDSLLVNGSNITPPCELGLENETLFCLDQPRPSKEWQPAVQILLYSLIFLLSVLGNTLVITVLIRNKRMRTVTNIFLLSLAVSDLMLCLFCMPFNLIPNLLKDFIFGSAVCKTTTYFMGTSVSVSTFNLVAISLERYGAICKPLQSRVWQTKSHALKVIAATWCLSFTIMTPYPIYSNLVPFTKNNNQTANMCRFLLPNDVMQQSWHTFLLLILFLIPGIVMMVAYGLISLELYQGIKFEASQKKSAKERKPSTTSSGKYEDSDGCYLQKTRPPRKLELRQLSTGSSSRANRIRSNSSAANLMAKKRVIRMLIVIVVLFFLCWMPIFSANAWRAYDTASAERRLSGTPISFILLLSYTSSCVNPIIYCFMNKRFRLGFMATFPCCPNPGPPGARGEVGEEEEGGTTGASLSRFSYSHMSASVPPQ

Cavia porcellus [3] = species: Cavia porcellus; assay: Effective concentration required to induce contraction of guinea pig gall bladder
Cavia porcellus [4] = species: Cavia porcellus; assay: Percent contraction induced by compound at […] in guinea pig gall bladder was determined; format: functional
[5] = biological target: T3, Cholecystokinin receptor type A (Cavia porcellus, UniProt Q63931); assay: Antagonist activity against CCK-8 induced responses in guinea pig gall bladder was determined; format: functional, tissue-based; settings: for Kb: read-out: pA2 (converted)
T3 sequence (Q63931 whole entry): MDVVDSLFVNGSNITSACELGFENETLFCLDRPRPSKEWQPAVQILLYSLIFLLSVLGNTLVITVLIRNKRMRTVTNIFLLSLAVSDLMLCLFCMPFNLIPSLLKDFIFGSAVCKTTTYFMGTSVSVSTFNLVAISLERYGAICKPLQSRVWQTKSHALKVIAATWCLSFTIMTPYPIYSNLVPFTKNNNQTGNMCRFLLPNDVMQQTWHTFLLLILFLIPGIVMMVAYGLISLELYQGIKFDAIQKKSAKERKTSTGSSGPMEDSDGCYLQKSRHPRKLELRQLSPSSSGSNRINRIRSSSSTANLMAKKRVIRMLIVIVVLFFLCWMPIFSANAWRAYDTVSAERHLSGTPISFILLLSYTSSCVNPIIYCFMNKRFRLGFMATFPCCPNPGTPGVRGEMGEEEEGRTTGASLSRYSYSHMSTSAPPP
Procedure, shortened: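 Isolated guinea pig gallbladder rings in physiological salt solution at 37 °C, 95% O2/5% CO2, pH 7.4, under 1 g resting tension, with isometric force recording. Tissues from at least three animals were incubated 60 min with antagonist (three to five concentrations), then given a cumulative sulfated CCK-8 curve. Paired untreated tissue served as time/solvent control for the concentration ratio. pA2 was derived by Schild analysis.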

Cavia porcellus [6] = species: Cavia porcellus; assay: Percent contraction induced by compound at […] in guinea pig gall bladder was determined; Inactive; format: functional

Work on `CC(=O)N[C@@H](Cc1c[nH]c2ccccc12)C(=O)N[C@@H](CCCCNC(=O)Nc1ccccc1C)C(=O)N[C@@H](CC(=O)O)C(=O)N[C@@H](Cc1ccc(C)cc1)C(N)=O` [listing 1 of 2 here] yielded an IC50 [1] of 5010 nM, an IC50 [2] of 20 nM and an EC50 (Cavia porcellus [3]) of 1.58 nM.

`CC(=O)N[C@@H](Cc1c[nH]c2ccccc12)C(=O)N[C@@H](CCCCNC(=O)Nc1ccccc1Cl)C(=O)N[C@@H](CC(=O)O)C(=O)N[C@@H](Cc1ccc(C)cc1)C(N)=O` [listing 1 of 2 here] was tested, and the “Log IC50” value [1] was -6, the “Log IC50” value [2] was -8.3 and the EC50 (Cavia porcellus [3]) was 0.501 nM.

`CC(=O)N[C@@H](Cc1c[nH]c2ccccc12)C(=O)N[C@@H](CCCCNC(=O)Nc1ccccc1Cl)C(=O)N[C@@H](CC(=O)O)C(=O)N[C@@H](Cc1ccc(C)cc1)C(N)=O` [listing 2 of 2 here] was tested, and the Activity (Cavia porcellus [4]) was 117%.

`CC(=O)N[C@@H](Cc1c[nH]c2ccccc12)C(=O)N[C@@H](Cc1ccc(NC(=O)Nc2ccccc2C)cc1)C(=O)N[C@@H](CC(=O)O)C(=O)N[C@@H](Cc1ccc(C)cc1)C(N)=O` showed an IC50 [1] of 100000 nM, an IC50 [2] of 31.6 nM and a Kb [5] of 39.8 nM.

Compound `Cc1cccc(NC(=O)N[C@@H]2N=C(c3ccccc3)c3ccccc3N(C)C2=O)c1` [L-365260] has an IC50 [2] of 158 nM.

For `CC(=O)N[C@@H](Cc1c[nH]c2ccccc12)C(=O)N[C@@H](Cc1ccc(NC(=O)Nc2ccccc2Cl)cc1)C(=O)N[C@@H](CC(=O)O)C(=O)N[C@@H](Cc1ccc(C)cc1)C(N)=O`, the IC50 [1] was 63100 nM, the IC50 [2] was 100 nM and the Kb [5] was 79.4 nM.

`CC(=O)N[C@@H](Cc1c[nH]c2ccccc12)C(=O)NC(Cc1ccc(NC(=O)Nc2ccccc2C)cc1)C(=O)N[C@@H](CC(=O)O)C(=O)N[C@H](Cc1ccc(C)cc1)C(N)=O` (stereo not given in full) was tested, and the Activity (Cavia porcellus [6]) was “inactive”.

`CC(=O)N[C@H](Cc1c[nH]c2ccccc12)C(=O)NC(Cc1cccc(NC(=O)Nc2ccccc2C)c1)C(=O)N[C@H](CC(=O)O)C(=O)N[C@@H](Cc1ccc(C)cc1)C(N)=O` (stereo not given in full) was tested, and the “Log IC50” value [1] was -4.3, the “Log IC50” value [2] was -7.2 and the pA2 [5] was 7.4. For the same compound, the Activity (Cavia porcellus [6]) was “inactive”.

In the case of `CC(=O)N[C@@H](Cc1c[nH]c2ccccc12)C(=O)NC(Cc1cccc(NC(=O)Nc2ccccc2C)c1)C(=O)N[C@@H](CC(=O)O)C(=O)N[C@H](Cc1ccc(C)cc1)C(N)=O` (stereo not given in full), the “Log IC50” value [1] is reported as -5, the “Log IC50” value [2] is reported as -7 and the pA2 [5] is reported as 7.2. For the same compound, the Activity (Cavia porcellus [6]) was “inactive”.

With `CC(=O)N[C@@H](Cc1c[nH]c2ccccc12)C(=O)NC(Cc1ccc(NC(=O)Nc2ccccc2Cl)cc1)C(=O)N[C@@H](CC(=O)O)C(=O)N[C@H](Cc1ccc(C)cc1)C(N)=O` (stereo not given in full) the Activity (Cavia porcellus [6]) was “inactive”.

`CC(=O)N[C@@H](Cc1c[nH]c2ccccc12)C(=O)N[C@@H](CCCCNC(=O)Nc1ccccc1C)C(=O)N[C@@H](CC(=O)O)C(=O)N[C@@H](Cc1ccc(C)cc1)C(N)=O` [listing 2 of 2 here] was tested, and the Activity (Cavia porcellus [4]) was 105%.
